The results in this text go back to ChEMBL document CHEMBL4033620, “Design, synthesis and biological evaluation of quinoline derivatives as HDAC class I inhibitors” (Eur J Med Chem, 2017).

Each structure is given as a SMILES string. Where only a bound is given, the exact number is not on record here.

Test [1] deals with Histone deacetylase (HDAC1 and HDAC2) (Homo sapiens, UniProt Q13547+Q92769). Briefly: Inhibition of HDAC1/2 in human HeLa cell nuclear extract using COLOR DE LYS as substrate pretreated for 5 mins followed by substrate addition measured after 30 mins by UV-absorption method. It is filed as cell-based.
The next test concerns MOLT-4. Briefly: Antiproliferative activity against human MOLT4 cells after 48 hrs by MTT assay. The conditions noted are these: MOLT-4, 48 h. The format is functional, cell-based.
The test system of another test is HEL. Briefly: Antiproliferative activity against human HEL cells after 48 hrs by MTT assay. The format is functional, cell-based.
Test [2] relates to K562. Put plainly: Antiproliferative activity against human K562 cells after 48 hrs by MTT assay. The format is functional, cell-based. Particulars: K562, 48 h.
For a further test, the system named is PC-3. Briefly: Antiproliferative activity against human PC3 cells after 48 hrs by MTT assay. It is filed as functional, cell-based. The conditions noted are these: PC-3, 48 h. The method in brief: (§1)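 Cells grown in RPMI1640 with 10% FBS at 37°C, 5% CO2. Seeded at 4000–5000 cells/well for 8 h, then exposed to a range of compound concentrations for 48 h. 0.5% MTT solution added for 4 h, formazan dissolved in DMSO, absorbance read at 570 nm. IC50 derived from inhibition ratios, given as mean ± standard deviation of two or three separate determinations.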

The subject of another test is HeLa. Briefly: Antiproliferative activity against human HeLa cells after 48 hrs by MTT assay. The format is functional, cell-based. A digest of the protocol: as §1
Test [3] deals with K562. Briefly: Induction of apoptosis in human K562 cells assessed as necrotic cells at 2 uM after 24 hrs by Annexin V-FITC/propidium iodide staining-based flow cytometry (reference value: 0.035%). It is filed as functional.
In test [4] the test system is K562. Put plainly: Induction of apoptosis in human K562 cells assessed as late apoptotic cells at 2 uM after 24 hrs by Annexin V-FITC/propidium iodide staining-based flow cytometry (reference value: 2.83%). It is filed as functional.
Test [5] relates to K562. Briefly: Induction of apoptosis in human K562 cells assessed as early apoptotic cells at 2 uM after 24 hrs by Annexin V-FITC/propidium iodide staining-based flow cytometry (reference value: 4.78%). It is filed as functional.
Test [6] has as its system K562. Put plainly: Induction of apoptosis in human K562 cells assessed as viable cells at 2 uM after 24 hrs by Annexin V-FITC/propidium iodide staining-based flow cytometry (reference value: 92.4%). The format is functional.
The test system of test [7] is K562. Put plainly: Induction of apoptosis in human K562 cells assessed as necrotic cells at 1 uM after 24 hrs by Annexin V-FITC/propidium iodide staining-based flow cytometry (reference value: 0.035%). It is filed as functional.
The subject of test [8] is K562. Put plainly: Induction of apoptosis in human K562 cells assessed as late apoptotic cells at 1 uM after 24 hrs by Annexin V-FITC/propidium iodide staining-based flow cytometry (reference value: 2.83%). The format is functional.
Test [9] relates to K562. Briefly: Induction of apoptosis in human K562 cells assessed as early apoptotic cells at 1 uM after 24 hrs by Annexin V-FITC/propidium iodide staining-based flow cytometry (reference value: 4.78%). It is filed as functional.
For test [10], the system named is K562. Briefly: Induction of apoptosis in human K562 cells assessed as viable cells at 1 uM after 24 hrs by Annexin V-FITC/propidium iodide staining-based flow cytometry (reference value: 92.4%). It is filed as functional.
For test [11], the system named is K562. Put plainly: Induction of apoptosis in human K562 cells after 24 hrs by Annexin V-FITC/propidium iodide staining-based flow cytometric method. The format is functional, cell-based.

Turning to `O=C(/C=C/c1cccc(CNCc2ccc3cc(Br)ccc3n2)c1)NO`, the IC50 in test [1] stood at 559 nM.

Consider `O=C(/C=C/c1ccc(CN(Cc2ccccc2)Cc2ccc3ccccc3n2)cc1)NO`, for which the IC50 in test [1] was > 1000 nM.

Consider `O=C(NO)c1ccc(CNCc2ccc3cccc(Cl)c3n2)cc1`, for which the IC50 in test [1] was > 1000 nM.

`O=C(/C=C/c1ccc(CC(=O)N(Cc2ccc3ccccc3n2)c2ccccc2)cc1)NO`: the IC50 in test [1] came out at 720 nM.

For the compound `O=C(/C=C/c1ccc(C(=O)N(Cc2ccc3ccccc3n2)c2ccccc2)cc1)NO`, the IC50 in [1] is given as > 1000 nM.

As to `COc1cccc2ccc(CNCc3ccc(/C=C/C(=O)NO)cc3)nc12`, the IC50 in [1] came out at 206 nM; in the test on MOLT-4, 190 nM; in the test with HEL it was 220 nM; in the test with K562 [2], 750 nM; in the test with PC-3, 4600 nM; in the test on HeLa it was 3330 nM.

As to `O=C(NO)c1ccc(CNCc2ccc3cc(Br)ccc3n2)cc1`, the concentration for half-maximal inhibition (IC50) in [1] is > 1000 nM.

Consider `O=C(/C=C/c1ccc(CC(=O)N(Cc2ccc3cc(Br)ccc3n2)c2ccccc2)cc1)NO`, for which, in test [1], the IC50 is on record as > 1000 nM.

With `O=C(/C=C/c1ccc(C(=O)N(Cc2ccc3cc(Br)ccc3n2)c2ccccc2)cc1)NO`, in [1], the IC50 is recorded as > 1000 nM.

For `O=C(/C=C/c1ccc(C(=O)N(Cc2ccc3ccccc3n2)c2ccc(Br)cc2)cc1)NO`, the IC50 in [1] is on record as > 1000 nM.

As to `COc1ccc2nc(CN(C(=O)Cc3ccc(/C=C/C(=O)NO)cc3)c3ccccc3)ccc2c1`, the IC50 in [1] worked out at 560 nM.

Regarding `COc1ccc2nc(CN(Cc3ccccc3)Cc3ccc(/C=C/C(=O)NO)cc3)ccc2c1`, the IC50 in [1] is > 1000 nM.

As for `COc1ccc2nc(CNCc3ccc(/C=C/C(=O)NO)cc3)ccc2c1`, the IC50 was 236 nM in [1]; 230 nM with MOLT-4; 130 nM in the test on HEL; 690 nM in the test with K562 [2]; 3700 nM with PC-3; 2680 nM with HeLa.

As to `CCCCCCN(Cc1cccc(/C=C/C(=O)NO)c1)Cc1ccc2cc(Br)ccc2n1`, in test [1], the IC50 is > 1000 nM.

Regarding `O=C(NO)c1ccc(CN(Cc2ccccc2)Cc2ccc3ccccc3n2)cc1`, in test [1], the IC50 is recorded as 836 nM.

As to `O=C(/C=C/c1ccc(CN(Cc2ccccc2)Cc2ccc3cc(Br)ccc3n2)cc1)NO`, the IC50 in test [1] is > 1000 nM.

`CCCCCCN(Cc1ccc(/C=C/C(=O)NO)cc1)Cc1ccc2cc(Br)ccc2n1`: in test [1], the IC50 is listed as > 1000 nM.

Turning to `COc1ccc(N(Cc2ccc3ccccc3n2)C(=O)c2ccc(/C=C/C(=O)NO)cc2)cc1`, the IC50 in test [1] stood at 744 nM.

Turning to `O=C(NO)c1ccc(CNCc2ccc3ccccc3n2)cc1`, the IC50 in test [1] is on record as > 1000 nM.

For the compound `COc1cccc2ccc(CN(C(=O)c3ccc(/C=C/C(=O)NO)cc3)c3ccccc3)nc12`, in [1], the IC50 is recorded as 724 nM.

With `O=C(/C=C/c1cccc(CN(Cc2ccccc2)Cc2ccc3cc(Br)ccc3n2)c1)NO`, the IC50 in [1] is listed as > 1000 nM.

Take `O=C(/C=C/c1ccc(CNCc2ccc3cc(Br)ccc3n2)cc1)NO`: the IC50 in test [1] was determined as 375 nM.

With `COc1ccc(N(Cc2ccc3cccc(Cl)c3n2)C(=O)c2ccc(/C=C/C(=O)NO)cc2)cc1`, the IC50 in [1] is reported as > 1000 nM.

`O=C(/C=C/c1ccc(CN(Cc2ccccc2)Cc2ccc3cc(Cl)ccc3n2)cc1)NO`: the IC50 in test [1] is on record as > 1000 nM.

Turning to `O=C(CCCCCCC(=O)Nc1ccccc1)NO` [VORINOSTAT], the Activity came to 0.05% with K562 [3]; 4.04% in the test with K562 [4]; 6.97% in the test on K562 [5]; 88.9% in the test with K562 [6]; 0.06% with K562 [7]; 2.99% in the test with K562 [8]. Also, the figures for the Activity with K562 [9], with K562 [10] and in the test with K562 [11] were 6.1%, 90.8% and “Dose-dependent effect”, respectively. In the test on PC-3, this compound came in with an IC50 of 13900 nM.

With `O=C(/C=C/c1ccc(CNCc2ccc3cc(Cl)ccc3n2)cc1)NO`, the IC50 was 305 nM in test [1]; 250 nM in the test with MOLT-4; 220 nM in the test on HEL; 720 nM with K562 [2]; 4350 nM in the test with PC-3; 3030 nM with HeLa.

For `COc1ccc2nc(CNCc3ccc(C(=O)NO)cc3)ccc2c1`, the IC50 in test [1] is listed as > 1000 nM.
